Data as given in ChEMBL document CHEMBL4715756, “Nitrotriazole-based acetamides and propanamides with broad spectrum antitrypanosomal activity” (Eur J Med Chem, 2016).
Calls of active or inactive are those of the source. No cut-off for these calls is given here.

Experiments:
[1] = Dissociation constant, pKa of the compound
in vitro [2] = conditions: rat
[3] = system: Trypanosoma brucei rhodesiense; assay: Substrate activity at Trypanosoma brucei rhodesiense recombinant His-tagged type 1 nitroreductase assessed as enzyme specific activity using NADH at 100 uM by spectrophotometrically
Method in brief: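 Purified recombinant his-tagged TbNTR. Each nitrotriazole substrate at 100 µM with NADH 100 µM. NADH oxidation followed spectrophotometrically at 340 nm. Specific activity given as nmol NADH oxidized min^-1 mg^-1 protein, mean of three experiments ± SD.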

Trypanosoma cruzi [4] = assay: Trypanocidal activity against Trypanosoma cruzi Tulahuen C4 amastigotes infected in rat L6 cells in vitro
in vitro [5] = conditions: rat, L6 cells versus Trypanosoma cruzi Tulahuen C4
in vitro [6] = conditions: rat, L6 cells versus Leishmania donovani MHOM/ET/67/L82
[7] = Toxicity in Trypanosoma cruzi Brazil trypomastigotes expressing firefly luciferase infected BALB/c mouse assessed as healthy appearance at 13 mg/kg, ip measured after 5 to 10 days; format: organism-based; conditions: in vivo, time 5-10 day
Method in brief: (§1)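 Balb/c mice, 5 weeks old, infected with 10^5 luciferase-expressing Brazil-strain T. cruzi trypomastigotes. From 4 days post-infection, mice were dosed i.p. at 13 mg/kg/day for 10 days in 2% methylcellulose + 0.5% Tween 80 vehicle, 5 mice/group. Animals were observed over treatment, with imaging after 5 and 10 days of dosing.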

[8] = Toxicity in Trypanosoma cruzi Brazil trypomastigotes expressing firefly luciferase infected BALB/c mouse assessed mortality at 13 mg/kg, ip measured after 5 to 10 days; format: organism-based; conditions: in vivo, time 5-10 day; method in brief: as §1
Trypanosoma cruzi [9] = assay: Anti-chagasic activity against Trypanosoma cruzi Brazil trypomastigotes expressing firefly luciferase infected in BALB/c mouse assessed as reduction in parasitemia at 13 mg/kg/day, ip measured after 5 days by bioluminescence assay; format: functional, organism-based; conditions: time 5.0 day
Trypanosoma cruzi [10] = assay: Anti-chagasic activity against Trypanosoma cruzi Brazil trypomastigotes expressing firefly luciferase infected in BALB/c mouse assessed as reduction in parasitemia at 13 mg/kg/day, ip measured after 10 days by bioluminescence assay; format: functional, organism-based; conditions: time 10.0 day
[11] = Toxicity in Trypanosoma cruzi Brazil trypomastigotes expressing firefly luciferase infected BALB/c mouse assessed toxic symptoms at 15 mg/kg, ip measured after 5 to 10 days; format: organism-based; conditions: in vivo, time 5-10 day
Method in brief: (§2)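 Same infected Balb/c model: luciferase T. cruzi, 10^5 trypomastigotes. Daily i.p. dosing for 10 days from day 4 post infection at 13 or 15 mg/kg/day, in 2% methylcellulose + 0.5% Tween 80, 5 mice/group. Mice observed for general health and deaths over the treatment period.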

Trypanosoma cruzi [12] = assay: Anti-chagasic activity against Trypanosoma cruzi Brazil trypomastigotes expressing firefly luciferase infected in BALB/c mouse assessed as reduction in parasitemia at 15 mg/kg/day, ip measured after 10 days by bioluminescence assay; format: functional, organism-based; conditions: time 10.0 day
Trypanosoma cruzi [13] = assay: Anti-chagasic activity against Trypanosoma cruzi Brazil trypomastigotes expressing firefly luciferase infected in BALB/c mouse assessed as reduction in parasitemia at 15 mg/kg/day, ip measured after 5 days by bioluminescence assay; format: functional, organism-based; conditions: time 5.0 day
[14] = Toxicity in Trypanosoma cruzi Brazil trypomastigotes expressing firefly luciferase infected BALB/c mouse assessed toxic symptoms at 13 mg/kg, ip measured after 5 to 10 days; format: organism-based; conditions: in vivo, time 5-10 day; method in brief: as §2

pKa [1] | Activity [3] | Structure (SMILES) | selectivity ratio (in vitro [2]) | also measured
11.2 | – | O=C(CCn1cnc([N+](=O)[O-])n1)Nc1cc(-c2ccc(F)cc2)on1 | > 201 | –
9.14 | Active | O=C(CCn1cnc([N+](=O)[O-])n1)Nc1cc(-c2ccc(Cl)cc2)no1 | – | –
– | – | O=C(Cn1cnc([N+](=O)[O-])n1)Nc1cccc(-c2ccccc2)c1 | – | IC50 (Trypanosoma cruzi [4]): 179 nM
12.8 | – | O=C(Cn1cnc([N+](=O)[O-])n1)Nc1cccc(OCc2ccccc2)c1 | 14.1 | selectivity ratio (in vitro [5]): 575; selectivity ratio (in vitro [6]): 20.3; IC50 (Trypanosoma cruzi [4]): 119 nM
14 | Active | O=C(CCn1cnc([N+](=O)[O-])n1)Nc1cccc(-c2ccccc2)c1 | – | –
11 | Active | O=C(Cn1cnc([N+](=O)[O-])n1)Nc1cc(-c2ccc(F)cc2)on1 | – | –
– | Active | O=C(Cn1cnc([N+](=O)[O-])n1)Nc1cc(-c2ccc(Cl)cc2)no1 | – | –
13.6 | – | O=C(Cn1cnc([N+](=O)[O-])n1)Nc1ccc(Oc2ccc(F)cc2)cc1 | 35 | –
12.7 | – | O=C(Cn1cnc([N+](=O)[O-])n1)NCc1ccc(C(F)(F)F)cc1 | 20 | selectivity ratio (in vitro [5]): 133; selectivity ratio (in vitro [6]): 12
13.2 | – | N#Cc1ccc(-c2ccc(NC(=O)Cn3cnc([N+](=O)[O-])n3)cc2)cc1 | 490 | selectivity ratio (in vitro [5]): 1190; IC50 (Trypanosoma cruzi [4]): 138 nM
13.3 | – | O=C(Cn1cnc([N+](=O)[O-])n1)Nc1ccc(Oc2ccccc2)cc1 | 34 | –
– | – | CN(C(=O)Cn1ccnc1[N+](=O)[O-])c1ccc(C(F)(F)F)cc1 | – | selectivity ratio (in vitro [5]): 3.8
14.1 | – | N#Cc1ccc(-c2ccc(NC(=O)CCn3cnc([N+](=O)[O-])n3)cc2)cc1 | – | Activity [11]: Non-Toxic; Activity (Trypanosoma cruzi [12]): Active; Activity (Trypanosoma cruzi [13]): Active
13.6 | – | O=C(Cn1cnc([N+](=O)[O-])n1)Nc1ccc(Oc2ccc(Cl)cc2)cc1 | 22 | IC50 (Trypanosoma cruzi [4]): 8 nM
14.5 | Active | O=C(CCn1cnc([N+](=O)[O-])n1)Nc1ccc(Oc2ccc(F)cc2)cc1 | – | Activity (Trypanosoma cruzi [9]): Active; Activity (Trypanosoma cruzi [10]): Active; Activity [14]: Non-Toxic
– | – | CN(C(=O)Cn1cnc([N+](=O)[O-])n1)c1ccc(C(F)(F)F)cc1 | 6.8 | selectivity ratio (in vitro [6]): 6.8
– | – | O=C(Cn1ccnc1[N+](=O)[O-])NCc1ccccc1 | – | Activity (Trypanosoma cruzi [12]): Active; Activity (Trypanosoma cruzi [13]): Active
14 | Active | O=C(CCn1cnc([N+](=O)[O-])n1)Nc1cccc(OCc2ccccc2)c1 | – | –

Structure (SMILES) | pKa [1] | Activity [3] | selectivity ratio (in vitro [2]) | also measured
O=C(CCn1cnc([N+](=O)[O-])n1)Nc1ccc(Oc2ccc(Cl)cc2)cc1 | 14.5 | Active | – | Activity [7]: Toxic; Activity [8]: Non-Toxic; Activity (Trypanosoma cruzi [9]): Active; selectivity ratio (in vitro [6]): 15; Activity (Trypanosoma cruzi [10]): Active
O=C(CCn1cnc([N+](=O)[O-])n1)Nc1ccc(Oc2ccccc2)cc1 | 14.5 | Active | – | selectivity ratio (in vitro [6]): 13.5
